Measured values reported in ChEMBL document CHEMBL3779819, “Design, synthesis and biological evaluation of LBM-A5 derivatives as potent P-glycoprotein-mediated multidrug resistance inhibitors” (Bioorg Med Chem, 2016).
Where a name gives a salt, the structure may show the parent alone.

Experiments:
Type in all cases: cell-based
[1] = test system: K562/A02; experiment: Reversal of P-gp-mediated resistance to adriamycin in human K562/A02 cells assessed as reduction in adriamycin IC50 at 5 uM after 48 hrs by MTT assay relative to control
Procedure, shortened: (§1)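 K562/A02 cells in RPMI 1640 with 10% FBS, seeded and grown 24 h. Cells given a series of ADM concentrations with or without modulator at 5 μM for 48 h at 37 °C. MTT added for 4 h, A570 read. ADM IC50 from dose–response curves. RF = IC50 without modulator / IC50 with modulator. Triplicates, three independent repeats.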

[2] = test system: K562; experiment: Cytotoxicity against human K562 cells assessed as cell viability after 48 hrs by MTT assay; conditions: K562, 48 h
Procedure, shortened: (§2)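 K562 and ADM-resistant, P-gp-overexpressing K562/A02 cells seeded at 1~2×10^4 per well, grown 24 h, then given graded compound doses in medium. Exposure 48 h, 37 °C, 5% CO2. MTT added for a further 4 h, absorbance read at 570 nm. IC50 taken from dose–response curves. Each experiment run three times.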

[3] = Cytotoxicity against human K562/A02 cells assessed as cell viability after 48 hrs by MTT assay; conditions: K562/A02, 48 h; procedure, shortened: as §2
[4] = (§3) Reversal of P-gp-mediated resistance to adriamycin in human K562/A02 cells assessed as reduction in adriamycin IC50 after 48 hrs by MTT assay; conditions: K562/A02, 48 h; procedure, shortened: as §1
[5] = test system: K562/A02; experiment: Inhibition of P-gp-mediated adriamycin efflux in human K562/A02 cells assessed as intracellular adriamycin accumulation at 5 uM preincubated for 60 mins followed by adriamycin addition measured after 90 mins by flow cytometry
Procedure, shortened: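 K562/A02 cells (ADM-induced, P-gp-overexpressing) seeded at 1.5×10^5/well; modulator or 0.1% DMSO vehicle pre-incubated 60 min, then 20 μM ADM added for 90 min; cells washed three times with PBS at 4°C; retained intracellular ADM read as mean fluorescence intensity by flow cytometry; means±SD of two independent experiments.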

[6] = test system: K562/A02; experiment: Reversal of P-gp-mediated resistance to adriamycin in human K562/A02 cells assessed as reduction in adriamycin IC50 at 0.31 uM after 48 hrs by MTT assay relative to control
Procedure, shortened: (§4)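 K562/A02 cells in RPMI 1640 with 10% FBS, grown 24 h. Cells exposed 48 h at 37 °C to graded ADM concentrations, with or without modulator at 0.078–2.5 μM. MTT added for 4 h, A570 read. Reversal fold = ADM IC50 without modulator / ADM IC50 with modulator. Three independent experiments, mean±SEM.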

[7] = test system: K562/A02; experiment: Reversal of P-gp-mediated resistance to adriamycin in human K562/A02 cells assessed as reduction in adriamycin IC50 at 0.078 uM after 48 hrs by MTT assay relative to control; procedure, shortened: as §4
[8] = test system: K562/A02; experiment: Inhibition of P-gp-mediated adriamycin efflux in human K562/A02 cells assessed as increase in intracellular accumulation of adriamycin preincubated for 60 mins followed by adriamycin addition measured after 90 mins by flow cytometry
Procedure, shortened: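 K562/A02 cells seeded at 1.5×10^5 per well. Modulator (0.5, 2.5 or 5 μM) or 0.1% DMSO vehicle pre-incubated 60 min. ADM 20 μM then added for 90 min. Cells washed three times in PBS at 4 °C. Retained ADM read as mean fluorescence intensity by flow cytometry. Means±SD of two independent experiments.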

[9] = test system: K562/A02; experiment: as §3; procedure, shortened: as §1
[10] = test system: K562/A02; experiment: Potency index, ratio of verapamil to compound for inhibition of P-gp-mediated adriamycin efflux in human K562/A02 cells assessed as intracellular adriamycin accumulation at 5 uM
[11] = test system: K562/A02; experiment: Reversal of P-gp-mediated resistance to adriamycin in human K562/A02 cells assessed as reduction in adriamycin IC50 at 0.625 uM after 48 hrs by MTT assay relative to control; procedure, shortened: as §4
[12] = test system: K562/A02; experiment: Reversal of P-gp-mediated resistance to adriamycin in human K562/A02 cells assessed as reduction in adriamycin IC50 at 0.156 uM after 48 hrs by MTT assay relative to control; procedure, shortened: as §4
[13] = test system: K562/A02; experiment: Reversal of P-gp-mediated resistance to adriamycin in human K562/A02 cells assessed as reduction in adriamycin IC50 at 1.25 uM after 48 hrs by MTT assay relative to control; procedure, shortened: as §4
[14] = test system: K562/A02; experiment: Reversal of P-gp-mediated resistance to adriamycin in human K562/A02 cells assessed as reduction in adriamycin IC50 at 2.5 uM after 48 hrs by MTT assay relative to control; procedure, shortened: as §4

In the case of COc1cc2c(cc1OC)CN(CCn1cc(COc3ccc(F)cc3)nn1)CC2, the fold change (FC) [1] is reported as 2.7, the IC50 [2] is reported as > 100 µM and the IC50 [3] is reported as > 100 µM.
For COc1cc2c(cc1OC)CN(CCn1cc(COc3ccc(C)cc3)nn1)CC2, the fold change (FC) [1] was 6.2, the IC50 [2] was > 100 µM and the IC50 [3] was > 100 µM.
With COc1ccc(CCN(C)CCCC(C#N)(c2ccc(OC)c(OC)c2)C(C)C)cc1OC (stereo unspecified) the IC50 [2] was 65.3 µM.
In the case of COc1cc2c(cc1OC)CN(CCn1cc(COc3ccc([N+](=O)[O-])cc3)nn1)CC2, the fold change (FC) [1] is reported as 3.1, the IC50 [2] is reported as > 100 µM and the IC50 [3] is reported as > 100 µM.
With COc1cc2c(cc1OC)CN(CCn1cc(COc3ccc4ccccc4c3)nn1)CC2 the fold change (FC) [1] was 3.6, the IC50 [2] was > 100 µM and the IC50 [3] was > 100 µM.
For CCc1ccc(OCc2cn(-c3ccc(CCN4CCc5cc(OC)c(OC)cc5C4)cc3)nn2)cc1, the fold change (FC) [1] was 9.1, the IC50 [2] was > 100 µM and the IC50 [3] was > 100 µM.
In the case of COc1cc2c(cc1OC)CN(CCn1cc(COc3ccccc3C(C)(C)C)nn1)CC2, the fold change (FC) [1] is reported as 9.6, the IC50 [2] is reported as > 100 µM and the IC50 [3] is reported as > 100 µM.
In the case of COc1cc2c(cc1OC)CN(CCc1ccc(-n3cc(COc4ccc(C(C)C)cc4)nn3)cc1)CC2, the fold change (FC) [1] is reported as 9.2, the IC50 [2] is reported as > 100 µM and the IC50 [3] is reported as > 100 µM.
For COc1ccc(C(=O)Nc2ccccc2C(=O)Nc2ccc(CCN3CCc4cc(OC)c(OC)cc4C3)cc2)cc1OC, the fold change (FC) [1] was 30.4, the IC50 [2] was 19.6 µM and the IC50 [3] was 50.1 µM.
In the case of COc1cc2c(cc1OC)CN(CCn1cc(COc3cccc4ccccc34)nn1)CC2, the fold change (FC) [1] is reported as 5.7, the IC50 [2] is reported as > 100 µM and the IC50 [3] is reported as > 100 µM.
For COc1cc2c(cc1OC)CN(CCn1cc(COc3ccc(C)cc3C)nn1)CC2, the fold change (FC) [1] was 4.6, the IC50 [2] was > 100 µM and the IC50 [3] was > 100 µM.
For COc1cccc2c1C(=O)c1c(O)c3c(c(O)c1C2=O)C[C@@](O)(C(=O)CO)C[C@@H]3O[C@H]1C[C@H](N)[C@H](O)[C@H](C)O1 [DOXORUBICIN HYDROCHLORIDE], the IC50 [2] was 6.23 µM and the IC50 [3] was 38 µM.
For COc1cc2c(cc1OC)CN(CCc1ccc(-n3cc(COc4ccc(C)cc4)nn3)cc1)CC2, the fold change (FC) [1] was 5.8, the IC50 [2] was > 100 µM and the IC50 [3] was > 100 µM.
With COc1cc2c(cc1OC)CN(CCc1ccc(-n3cc(COc4ccc(OC(F)(F)F)cc4)nn3)cc1)CC2 the fold change (FC) [1] was 5.9, the IC50 [2] was 37.4 µM and the IC50 [3] was > 100 µM.
For COc1cc2c(cc1OC)CN(CCc1ccc(-n3cc(COc4ccccc4NC(=O)c4ccccc4)nn3)cc1)CC2, the fold change (FC) [1] was 23, the EC50 [4] was 0.484 µM and the IC50 [2] was > 100 µM. The IC50 [3] was > 100 µM.
In the case of COc1cc2c(cc1OC)CN(CCc1ccc(-n3cc(COc4ccc5ccccc5c4)nn3)cc1)CC2, the fold change (FC) [1] is reported as 8.5, the IC50 [2] is reported as > 100 µM and the IC50 [3] is reported as > 100 µM.
With COc1ccc(OCc2cn(CCN3CCc4cc(OC)c(OC)cc4C3)nn2)cc1 the fold change (FC) [1] was 3.4, the IC50 [2] was > 100 µM and the IC50 [3] was > 100 µM.
For COc1cc2c(cc1OC)CN(CCn1cc(COc3ccc(C(C)C)cc3)nn1)CC2, the fold change (FC) [1] was 7.7, the IC50 [2] was > 100 µM and the IC50 [3] was > 100 µM.
For COc1cc2c(cc1OC)CN(CCc1ccc(-n3cc(COc4ccc(C(C)(C)C)cc4)nn3)cc1)CC2, the fold change (FC) [1] was 9.3, the IC50 [2] was 21.1 µM and the IC50 [3] was > 100 µM.
For COc1cc2c(cc1OC)CN(CCc1ccc(-n3cc(COc4ccc([N+](=O)[O-])cc4)nn3)cc1)CC2, the fold change (FC) [1] was 5.4, the IC50 [2] was 49.2 µM and the IC50 [3] was > 100 µM.
With CCc1ccc(OCc2cn(CCN3CCc4cc(OC)c(OC)cc4C3)nn2)cc1 the fold change (FC) [1] was 6.1, the IC50 [2] was > 100 µM and the IC50 [3] was > 100 µM.
In the case of COc1cc2c(cc1OC)CN(CCn1cc(COc3ccccc3OC)nn1)CC2, the fold change (FC) [1] is reported as 4.1, the IC50 [2] is reported as > 100 µM and the IC50 [3] is reported as > 100 µM.
In the case of COc1cc2c(cc1OC)CN(CCn1cc(COc3ccc(C)c(C)c3)nn1)CC2, the fold change (FC) [1] is reported as 9.1, the IC50 [2] is reported as > 100 µM and the IC50 [3] is reported as > 100 µM.
For COc1cc2c(cc1OC)CN(CCn1cc(COc3ccc(C(C)(C)C)cc3)nn1)CC2, the fold change (FC) [1] was 20.4, the IC50 [2] was > 100 µM and the IC50 [3] was > 100 µM.
With COc1cc2c(cc1OC)CN(CCc1ccc(-n3cc(COc4cccc5ccccc45)nn3)cc1)CC2 the fold change (FC) [1] was 21, the IC50 [2] was > 100 µM and the IC50 [3] was > 100 µM.
With COc1cc2c(cc1OC)CN(CCc1ccc(-n3cc(COc4ccccc4[N+](=O)[O-])nn3)cc1)CC2 the fold change (FC) [1] was 7.4, the IC50 [2] was 48.8 µM and the IC50 [3] was > 100 µM.
In the case of COc1ccc(OCc2cn(-c3ccc(CCN4CCc5cc(OC)c(OC)cc5C4)cc3)nn2)cc1, the fold change (FC) [1] is reported as 3.5, the IC50 [2] is reported as > 100 µM and the IC50 [3] is reported as > 100 µM.
In the case of COc1cc2c(cc1OC)CN(CCc1ccc(-n3cc(COc4cccc5cccnc45)nn3)cc1)CC2, the fold change (FC) [1] is reported as 10, the IC50 [2] is reported as 28 µM and the IC50 [3] is reported as > 100 µM.
COc1cc2c(cc1OC)CN(CCc1ccc(-n3cc(COc4ccccc4)nn3)cc1)CC2 gave a fold change (FC) [1] of 31.4, a Flu intensity [5] of 1280 and a fold change (FC) [6] of 7.2. The fold change (FC) [7] was 1.6, the inhibition [8] was “Dose-dependent effect” and the Activity [9] was “Dose-dependent effect”. The EC50 [4] was 0.193 µM, the Ratio [10] was 1.5 and the fold change (FC) [11] was 11.3. The IC50 [2] was > 100 µM, the fold change (FC) [12] was 2.2 and the fold change (FC) [13] was 16.9. For the same compound, the fold change (FC) [14] was 20.3 and the IC50 [3] was > 100 µM.
